pEC50: −log10 of the molar value. Calls of active or inactive are those of the source. No cut-off for these calls is given here.
Assays:
ScGT1 [1] = test: Antiprion activity against scrapie prion protein (unknown origin) infected in mouse ScGT1 cells assessed as decrease in PrPSc accumulation after 5 days measured following PK digestion by Western blot analysis; type: cell-based
[2] = Cytotoxicity against mouse ScGT1 cells assessed as cell viability at EC50 concentration after 5 days by fluorescence plate reader analysis; type: cell-based; details: read-out: Activity
[3] = Antiprion activity against scrapie prion protein (unknown origin) infected in mouse ScGT1 cells assessed as inhibition of PrPSc replication by ELISA; type: cell-based
[4] = Permeability of the compound assessed as diffusion from donor plate through porcine brain lipid membrane into acceptor plate at pH 7.4 by PAMPA method; type: ADME; details: pig, read-out: permeability
Method in brief: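 PAMPA permeability (Pe) reported as mean ± SD of two experiments. CNS+ assigned when Pe > 3.74 × 10⁻⁶ cm s⁻¹; CNS+/− when Pe lies between 3.74 × 10⁻⁶ and 1.50 × 10⁻⁶ cm s⁻¹.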

[5] = target: Amyloid-beta precursor protein (Homo sapiens) (UniProt P05067); test: Inhibition of amyloid beta (1 to 42) (unknown origin) fibril formation at 1:1 compound to amyloid beta ratio after 24 hrs by Thioflavin T-based fluorometric assay
Amyloid-beta precursor protein (Homo sapiens), sequence (P05067 whole entry): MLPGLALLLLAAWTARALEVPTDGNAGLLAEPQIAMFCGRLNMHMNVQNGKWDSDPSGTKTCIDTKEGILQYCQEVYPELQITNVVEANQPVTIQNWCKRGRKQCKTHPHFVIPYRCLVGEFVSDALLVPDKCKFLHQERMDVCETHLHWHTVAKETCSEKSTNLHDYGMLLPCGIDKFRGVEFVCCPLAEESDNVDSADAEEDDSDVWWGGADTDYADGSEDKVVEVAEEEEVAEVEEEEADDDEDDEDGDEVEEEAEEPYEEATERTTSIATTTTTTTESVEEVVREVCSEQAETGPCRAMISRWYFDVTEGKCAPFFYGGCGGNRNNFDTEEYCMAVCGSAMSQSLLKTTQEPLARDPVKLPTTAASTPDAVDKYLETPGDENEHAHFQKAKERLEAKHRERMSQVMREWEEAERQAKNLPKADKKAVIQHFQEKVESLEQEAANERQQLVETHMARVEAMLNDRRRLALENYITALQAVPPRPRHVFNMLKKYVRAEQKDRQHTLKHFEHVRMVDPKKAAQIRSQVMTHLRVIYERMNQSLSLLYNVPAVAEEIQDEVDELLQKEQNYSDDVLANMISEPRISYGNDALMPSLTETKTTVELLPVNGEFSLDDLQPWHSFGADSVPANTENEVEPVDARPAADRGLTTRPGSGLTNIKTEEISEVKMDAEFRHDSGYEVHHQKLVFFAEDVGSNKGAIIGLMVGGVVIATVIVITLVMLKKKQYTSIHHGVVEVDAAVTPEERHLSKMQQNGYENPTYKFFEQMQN

[6] = target: Major prion protein (Mus musculus) (UniProt P04925); test: Inhibition of mouse PrP (23-230) fibril formation assessed as extension of lag phase at 50 uM by amyloid seeding assay
Major prion protein (Mus musculus), sequence (P04925 whole entry): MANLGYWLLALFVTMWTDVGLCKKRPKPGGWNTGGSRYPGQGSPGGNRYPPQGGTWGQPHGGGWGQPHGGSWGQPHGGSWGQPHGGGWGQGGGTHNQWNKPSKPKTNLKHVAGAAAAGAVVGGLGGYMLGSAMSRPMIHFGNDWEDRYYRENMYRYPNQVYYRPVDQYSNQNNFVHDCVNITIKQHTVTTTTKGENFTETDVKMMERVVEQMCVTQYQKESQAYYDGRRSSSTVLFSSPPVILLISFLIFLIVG

[7] = Cytotoxicity against mouse ScGT1 cells assessed as cell viability at 1 uM after 5 days by fluorescence plate reader analysis; type: cell-based; details: read-out: Activity
[8] = target: Amyloid-beta precursor protein (Homo sapiens) (UniProt P05067); test: Binding affinity to amyloid beta (1 to 42) (unknown origin) at 0.5 uM by fluorescence analysis
ScGT1 [9] = test: Binding affinity to scrapie prion protein (unknown origin) aggregate in mouse ScGT1 cells at 0.84 mM measured following denaturation with 6 M guanidinium chloride by fluorescence microscopy; type: cell-based
Method in brief: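 Cells denatured with 6 M guanidinium chloride, then stained with 3·HCl at 0.84 mM (0.025%). Uninfected GT1 cells, with or without denaturation, serve as control. Imaged by fluorescence microscopy with FITC and ThS filter sets, nuclei counterstained with DAPI. Pattern compared with 0.025% Thioflavin S staining. A second line, ScN2a, was also used.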

[10] = target: Amyloid-beta precursor protein (Homo sapiens) (UniProt P05067); test: Displacement of Thioflavin-T from pre-aggregated amyloid beta (1 to 42) (unknown origin) at >25 nM by fluorometric assay
[11] = target: Amyloid-beta precursor protein (Homo sapiens) (UniProt P05067); test: Binding affinity to pre-aggregated amyloid beta (1 to 42) (unknown origin) assessed as hyperchromic effect at 5 uM by fluorescence analysis
Method in brief: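 Emission spectra of compound (5 μM) recorded in 10 mM phosphate buffer, pH 7.4, with and without aggregated Aβ42 (3 μM).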

[12] = target: Amyloid-beta precursor protein (Homo sapiens) (UniProt P05067); test: Binding affinity to pre-aggregated amyloid beta (1 to 42) (unknown origin) at 25 nM by Thioflavin T-based fluorometric assay
[13] = Cytotoxicity against mouse ScGT1 cells assessed as cell viability at 10 uM after 5 days by fluorescence plate reader analysis; type: cell-based; details: read-out: Activity
ScGT1 [14] = test: Binding affinity to PK-resistant scrapie prion protein (unknown origin) aggregate in mouse ScGT1 cells at 0.25 mM measured following PK digestion by fluorescence microscopy; type: cell-based
Method in brief: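 ScGT1 cells stained with 3·HCl at 0.25 mM after a proteinase K digestion step that removes PK-sensitive PrP^C. Uninfected GT1 cells processed the same way serve as control. Imaged by fluorescence microscopy, mainly with the FITC filter set and confirmed with the ThS filter set.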

Row | Compound | inhibition (ScGT1 [1]) | viability at 120 h [2] [%] | pEC50 [3] | Papp [4] [×10⁻⁶ cm/s] | inhibition [5] | TIME [6] [h] | viability at 120 h, 1 µM [7] [%] | inhibition ([5]; concentration not given here) [%] | Activity [8] | Activity (ScGT1 [9]) | Activity [10] | Activity [11] | Activity [12] | viability at 120 h, 10 µM [13] [%] | Activity (ScGT1 [14])
1 | O=C(CN1CCCC1)Nc1ccc(Cc2ccc(NC(=O)CN3CCCC3)cc2)cc1 | Dose-dependent effect | 93.4 | 5.82 |  |  |  |  |  |  |  |  |  |  |  | 
2 | CCN(CC)CCCC(C)Nc1c2ccc(Cl)cc2nc2ccc(OC)cc12 (centres undefined) [QUINACRINE] |  | 100 | 6.40 |  |  |  |  |  |  |  |  |  |  |  | 
3 | COc1ccc2nc(/C=C/c3ccccc3)ccc2c1 | Dose-dependent effect | 74.9 | 6.15 | 8.5 | inactive | > 70 | 60 |  |  |  |  |  |  |  | 
4 | Cc1ccc2nc(/C=C/c3ccc(N)cc3)ccc2c1 | Dose-dependent effect | 94.6 | 6.30 | 23.1 |  | > 70 | > 90 | 42.4 | Active | Active | Active | Active | Active | 60 | Active
5 | Cc1ccc2nc(/C=C/c3ccccc3)ccc2c1 | Dose-dependent effect | 90.5 | 6.30 | 3 | inactive | > 70 | > 90 |  |  |  |  |  |  |  | 
6 | COc1cc(/C=C/C(=O)CC(=O)/C=C/c2ccc(O)c(OC)c2)ccc1O |  |  |  |  |  |  |  | 73 |  |  |  |  |  |  | 

— ChEMBL document CHEMBL2321832, “A Fluorescent Styrylquinoline with Combined Therapeutic and Diagnostic Activities against Alzheimer's and Prion Diseases” (ACS Med Chem Lett, 2013)
